According to ChEMBL document CHEMBL3228029, “Blood glucose lowering sulfonamides with asymmetric carbon atoms. 3. Related N-substituted carbamoylbenzoic acids” (J Med Chem, 1979):
Calls of active or inactive are those of the source. The calls are words filed in the database; no cut-off is given here.

How the values were obtained:
[1] = tested on: Rattus norvegicus; assay: Hypoglycemic activity in iv dosed rat measured after 1 hr by GOD-Perid method; format: functional
Summary of the method: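 Fed female rats received the compound iv as its Na salt in 0.9% saline at four doses. Blood was sampled 1 h post-injection and glucose measured enzymatically (GOD-Perid). Changes were expressed as percent of the control group, and linear dose-response curves were fitted. ED50 is the dose for 50% reduction of the mean control value, with 95% confidence limits.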

[2] = tested on: Rattus norvegicus; assay: Hypoglycemic activity in rat at 0.16 to 2.5 mg/kg, iv measured after 3 hrs by GOD-Perid method; format: functional, organism-based
Summary of the method: (§1)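 Female rats in the fed state were injected iv with the Na salt dissolved in 0.9% saline at four graded doses. Blood samples were taken at 1 and 3 h, and glucose was determined enzymatically by the GOD-Perid method. Effects were expressed relative to the control group (percent control value).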

[3] = tested on: Rattus norvegicus; assay: Hypoglycemic activity in rat at 9.6 to 150 mg/kg, iv measured after 3 hrs by GOD-Perid method; format: functional, organism-based; summary of the method: as §1
[4] = tested on: Rattus norvegicus; assay: Hypoglycemic activity in rat at 0.0064 to 0.1 mg/kg, iv measured after 3 hrs by GOD-Perid method; format: functional, organism-based; summary of the method: as §1
[5] = tested on: Rattus norvegicus; assay: Toxicity in rat assessed as suvival at 937.5 mg/kg, iv; format: organism-based; design: dose 937.5 mg/kg, route intravenous; conditions: in vivo
Summary of the method: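 Survival was recorded in fed female rats after iv injection of the Na salt in 0.9% saline as the top dose of a four-dose series. Blood glucose was sampled at 1 and 3 h.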

[6] = tested on: Rattus norvegicus; assay: Hypoglycemic activity in rat at 40 to 937.5 mg/kg, iv measured after 3 hrs by GOD-Perid method; format: functional, organism-based; summary of the method: as §1
[7] = tested on: Rattus norvegicus; assay: Hypoglycemic activity in rat at 20 to 375 mg/kg, iv measured after 3 hrs by GOD-Perid method; format: functional, organism-based; summary of the method: as §1

SMILES: COc1ccc(F)cc1[C@@H](C)NC(=O)Cc1ccc(S(=O)(=O)Nc2ncc(CC(C)C)cn2)cc1
- ED50 [1]: 0.81 mg/kg
- Activity [2]: inactive

SMILES: COCCOc1cnc(NS(=O)(=O)c2ccccc2)nc1 [GLYMIDINE]
- ED50 [1]: 69.7 mg/kg
- Activity [3]: inactive

SMILES: COc1ccc(F)cc1[C@H](C)NC(=O)Cc1ccc(S(=O)(=O)Nc2ncc(CC(C)C)cn2)cc1 [GLIFLUMIDE]
- ED50 [1]: 0.02 mg/kg
- Activity [4]: inactive

SMILES: COc1ccc(F)cc1[C@@H](C)NC(=O)Cc1ccc(C(=O)O)cc1
- ED50 [1]: 1180 mg/kg
- Activity [5]: Toxic
- Activity [6]: inactive

SMILES: COc1ccc(F)cc1[C@H](C)NC(=O)Cc1ccc(C(=O)O)cc1
- ED50 [1]: 63.9 mg/kg
- Activity [7]: inactive
